Assay results as given in ChEMBL document CHEMBL4673248, “Discovery and Characterization of BAY 1214784, an Orally Available Spiroindoline Derivative Acting as a Potent and Selective Antagonist of the Human Gonadotropin-Releasing Hormone Receptor as Proven in a First-In-Human Study in Postmenopausal Women” (J Med Chem, 2020).
Values after ≈ are worked out from the molar mass of the structure shown.

What was measured:
[1] = Apparent permeability across apical to basolateral side in human Caco2 cells at 2 uM measured after 2 hrs by LC-MS/MS analysis; format: ADME, cell-based; settings: Caco-2
Summary of the method: (§1)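 Caco-2 monolayers grown 15 d, integrity checked by TEER. Compound 2 µM added apical or basolateral in FCS-free HEPES carbonate buffer pH 7.2, incubated 2 h at 37 °C. Both compartments sampled before and after, analysed by LC-MS/MS after MeOH precipitation. Papp computed from receiver peak area, surface area and time. Efflux ratio taken as Papp B–A/Papp A–B.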

[2] = biological target: Cytochrome P450 2C9 (Homo sapiens, UniProt P11712); experiment: Inhibition of CYP2C9 in human liver microsomes using diclofenac as substrate by LC-MS/MS analysis; format: ADME
[3] = biological target: T1, Cytochrome P450 3A4 (Homo sapiens, UniProt P08684); experiment: Irreversible inhibition of CYP3A4 in human liver microsomes using midazolam as substrate; format: ADME
[4] = Fraction unbound in human plasma; format: ADME, cell-free
[5] = biological target: Cytochrome P450 2D6 (Homo sapiens, UniProt P10635); experiment: Inhibition of CYP2D6 in human liver microsomes using dextromethorphan as substrate by LC-MS/MS analysis; format: ADME
[6] = Clearance in cynomolgus monkey hepatocytes; format: ADME, cell-based, Macaca fascicularis, Hepatocyte
[7] = Apparent permeability across basolateral to apical side in human Caco2 cells at 2 uM measured after 2 hrs by LC-MS/MS analysis; format: ADME, cell-based; settings: Caco-2; summary of the method: as §1
[8] = biological target: Voltage-gated inwardly rectifying potassium channel KCNH2 (Homo sapiens, UniProt Q12809); experiment: Inhibition of human ERG expressed in HEK293 cells assessed as reduction in channel inward tail current by whole cell voltage clamp assay; format: cell-based
[9] = Clearance in human hepatocytes; format: ADME, cell-based, Hepatocyte
[10] = biological target: T2, Cytochrome P450 1A2 (Homo sapiens, UniProt P05177); experiment: Inhibition of CYP1A2 in human liver microsomes using phenacetin as substrate by LC-MS/MS analysis; format: ADME
T2 sequence (P05177 whole entry): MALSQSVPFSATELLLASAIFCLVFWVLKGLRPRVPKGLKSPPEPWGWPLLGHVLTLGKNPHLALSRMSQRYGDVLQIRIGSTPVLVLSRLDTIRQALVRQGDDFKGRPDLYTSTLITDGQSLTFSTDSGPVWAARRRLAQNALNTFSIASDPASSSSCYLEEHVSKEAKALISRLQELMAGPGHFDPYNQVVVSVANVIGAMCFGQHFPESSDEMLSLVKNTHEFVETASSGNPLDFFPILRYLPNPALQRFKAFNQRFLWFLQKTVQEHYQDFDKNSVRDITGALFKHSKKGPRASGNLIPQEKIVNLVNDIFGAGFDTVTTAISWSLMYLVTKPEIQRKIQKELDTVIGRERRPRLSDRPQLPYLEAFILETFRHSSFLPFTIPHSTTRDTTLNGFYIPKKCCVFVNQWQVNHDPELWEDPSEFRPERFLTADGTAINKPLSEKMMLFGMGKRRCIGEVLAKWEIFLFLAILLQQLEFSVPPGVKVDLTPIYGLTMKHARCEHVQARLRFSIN

[11] = Clearance in dog liver microsomes; format: ADME, Canis lupus familiaris, Microsome
[12] = Maximum oral bioavailability in cynomolgus monkey hepatocytes; format: ADME, Macaca fascicularis, Hepatocyte; settings: read-out: Fmax
[13] = Maximum oral bioavailability in dog liver microsomes based well stirred liver model; format: ADME, Canis lupus familiaris, Microsome; settings: read-out: Fmax
[14] = Maximum oral bioavailability in rat liver microsomes based well stirred liver model at 1 uM measured after 2 to 60 mins in presence of NADP generating system by LC-MS/MS analysis; format: ADME, Microsome; settings: time 2-60 min, read-out: Fmax
[15] = biological target: T1, Cytochrome P450 3A4; experiment: Inhibition of CYP3A4 in human liver microsomes using […] as substrate by LC-MS/MS analysis; format: ADME
[16] = biological target: T3, Cytochrome P450 2C8 (Homo sapiens, UniProt P10632); experiment: Inhibition of CYP2C8 in human liver microsomes using amodiaquine as substrate by LC-MS/MS analysis; format: ADME
T3 sequence (P10632 whole entry): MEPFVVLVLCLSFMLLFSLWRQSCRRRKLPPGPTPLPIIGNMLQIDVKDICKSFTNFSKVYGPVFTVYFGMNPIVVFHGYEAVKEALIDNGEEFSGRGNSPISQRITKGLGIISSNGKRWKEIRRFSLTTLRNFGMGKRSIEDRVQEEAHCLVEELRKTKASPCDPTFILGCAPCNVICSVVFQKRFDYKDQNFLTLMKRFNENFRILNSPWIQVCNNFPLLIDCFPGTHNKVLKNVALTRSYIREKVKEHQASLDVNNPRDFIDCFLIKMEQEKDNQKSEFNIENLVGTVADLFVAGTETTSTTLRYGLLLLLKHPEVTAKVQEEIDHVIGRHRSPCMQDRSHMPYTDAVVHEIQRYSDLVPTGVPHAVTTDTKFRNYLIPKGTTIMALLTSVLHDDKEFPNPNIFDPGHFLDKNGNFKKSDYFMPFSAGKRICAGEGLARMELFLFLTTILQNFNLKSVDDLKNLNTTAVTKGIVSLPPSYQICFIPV

[17] = Intrinsic clearance in Han Wistar rat hepatocytes at 1 uM measured up to 90 mins by LC/MS/MS analysis; format: ADME, cell-based, Hepatocyte; settings: Han Wistar, read-out: CLH (converted)
[18] = Maximum oral bioavailability in human liver microsomes based well stirred liver model at 1 uM measured after 2 to 60 mins in presence of NADP generating system by LC-MS/MS analysis; format: ADME, Microsome; settings: time 2-60 min, read-out: Fmax
Summary of the method: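 Human liver microsomes at 0.5 mg/mL in 100 mM phosphate pH 7.4, 37 °C, G6P/NADP/G6PDH cofactor mix. Compound 1 µM, sampled at 2, 8, 16, 30, 45 and 60 min into cold MeOH, LC-MS/MS. Half-life to intrinsic clearance. Fmax from well-stirred model with liver blood flow 1.32 L/h/kg.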

[19] = Maximum oral bioavailability in Han Wistar rat hepatocytes at 1 uM measured after 2 to 90 mins by LC-MS/MS analysis; format: ADME, Hepatocyte; settings: time 2-90 min, read-out: Fmax
[20] = test system: Cynomolgus monkey; experiment: Suppression of orchiectomy-induced increase in plasma luteinizing hormone level in cynomolgus monkey at 20 mg/kg, po measured up to 24 hrs by RIA; format: functional, Macaca fascicularis; settings: time hrs <=24
Summary of the method: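 Orchiectomized cynomolgus monkeys given a single oral dose of 20 mg/kg. Plasma LH suppression expressed relative to baseline levels.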

[21] = Maximum oral bioavailability in human hepatocytes; format: ADME, Hepatocyte; settings: read-out: Fmax
[22] = Clearance in dog hepatocytes; format: ADME, cell-based, Canis lupus familiaris, Hepatocyte
[23] = Aqueous solubility of compound at pH 6.5 incubated for 24 hrs under shaking condition by HPLC-MS/MS analysis; format: physicochemical; settings: aqueous solution
Summary of the method: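 Compound from 1 mM DMSO solution, pH 6.5 buffer added, shaken 24 h at rt. Filtered, dissolved compound quantified by HPLC-MS/MS.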

[24] = test system: Homo sapiens; experiment: Suppression of plasma luteinizing hormone level in postmenopausal woman at 300 mg, po administered as single dose using SMEDDS formulation by ECLIA relative to control; format: functional
[25] = Lipophilicity, log D of the compound in pH 7.5 MeCN/H2O solution by reversed-phase HPLC analysis; format: physicochemical
Summary of the method: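 Indirect reversed-phase HPLC at pH 7.5, calibrated with n-alkan-2-ones C3–C16. Compounds applied as 0.67 mM DMSO stocks in MeCN/H2O (1:1).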

[26] = Toxicity in postmenopausal woman at 5 to 450 mg, po administered as single dose using SMEDDS formulation; settings: human, in vivo

T1 sequence (P08684 whole entry): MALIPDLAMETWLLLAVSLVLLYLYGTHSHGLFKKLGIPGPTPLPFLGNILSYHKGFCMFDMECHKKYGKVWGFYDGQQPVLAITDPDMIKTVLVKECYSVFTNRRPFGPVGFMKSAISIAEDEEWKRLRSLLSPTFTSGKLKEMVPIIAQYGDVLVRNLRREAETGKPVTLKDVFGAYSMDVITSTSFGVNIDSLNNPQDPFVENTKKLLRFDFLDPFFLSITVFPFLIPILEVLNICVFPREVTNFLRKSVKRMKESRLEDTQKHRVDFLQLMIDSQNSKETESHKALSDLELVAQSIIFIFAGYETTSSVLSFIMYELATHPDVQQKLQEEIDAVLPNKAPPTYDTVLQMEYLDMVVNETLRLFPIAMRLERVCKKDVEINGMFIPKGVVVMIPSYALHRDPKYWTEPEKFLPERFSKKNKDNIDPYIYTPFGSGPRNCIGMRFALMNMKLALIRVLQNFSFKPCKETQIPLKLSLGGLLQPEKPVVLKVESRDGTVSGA
Chain of Voltage-gated inwardly rectifying potassium channel KCNH2 (Q12809 whole entry): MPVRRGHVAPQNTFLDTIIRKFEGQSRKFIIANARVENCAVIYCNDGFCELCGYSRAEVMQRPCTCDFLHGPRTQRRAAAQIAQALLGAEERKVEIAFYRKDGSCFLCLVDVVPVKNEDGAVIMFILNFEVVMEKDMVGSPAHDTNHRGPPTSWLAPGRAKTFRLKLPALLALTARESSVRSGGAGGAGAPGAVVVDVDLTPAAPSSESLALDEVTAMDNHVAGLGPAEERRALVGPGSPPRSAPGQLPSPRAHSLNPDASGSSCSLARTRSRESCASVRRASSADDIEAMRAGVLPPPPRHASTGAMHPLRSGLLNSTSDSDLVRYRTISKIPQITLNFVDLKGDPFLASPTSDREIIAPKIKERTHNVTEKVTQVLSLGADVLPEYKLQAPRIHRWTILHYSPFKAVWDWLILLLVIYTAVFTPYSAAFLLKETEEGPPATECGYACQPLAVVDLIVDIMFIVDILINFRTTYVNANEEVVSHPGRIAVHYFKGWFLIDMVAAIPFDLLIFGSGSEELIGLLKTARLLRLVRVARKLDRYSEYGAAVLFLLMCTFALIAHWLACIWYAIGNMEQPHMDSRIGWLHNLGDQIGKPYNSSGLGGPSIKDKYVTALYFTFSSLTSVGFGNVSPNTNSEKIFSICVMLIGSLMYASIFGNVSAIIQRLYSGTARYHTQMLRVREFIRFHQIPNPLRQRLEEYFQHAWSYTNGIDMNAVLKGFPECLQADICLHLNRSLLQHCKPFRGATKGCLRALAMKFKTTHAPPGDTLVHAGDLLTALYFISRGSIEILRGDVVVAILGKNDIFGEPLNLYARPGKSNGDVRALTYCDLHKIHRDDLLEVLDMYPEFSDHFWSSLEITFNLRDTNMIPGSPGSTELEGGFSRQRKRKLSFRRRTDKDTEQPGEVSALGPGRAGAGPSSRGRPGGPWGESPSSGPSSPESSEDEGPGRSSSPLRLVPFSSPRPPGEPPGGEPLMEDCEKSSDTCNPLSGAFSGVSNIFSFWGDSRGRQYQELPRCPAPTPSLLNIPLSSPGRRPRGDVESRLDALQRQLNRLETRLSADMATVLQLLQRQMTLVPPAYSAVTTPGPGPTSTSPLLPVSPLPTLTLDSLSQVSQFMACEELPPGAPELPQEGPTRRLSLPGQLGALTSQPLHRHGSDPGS
Chain of Cytochrome P450 2C9 (P11712 whole entry): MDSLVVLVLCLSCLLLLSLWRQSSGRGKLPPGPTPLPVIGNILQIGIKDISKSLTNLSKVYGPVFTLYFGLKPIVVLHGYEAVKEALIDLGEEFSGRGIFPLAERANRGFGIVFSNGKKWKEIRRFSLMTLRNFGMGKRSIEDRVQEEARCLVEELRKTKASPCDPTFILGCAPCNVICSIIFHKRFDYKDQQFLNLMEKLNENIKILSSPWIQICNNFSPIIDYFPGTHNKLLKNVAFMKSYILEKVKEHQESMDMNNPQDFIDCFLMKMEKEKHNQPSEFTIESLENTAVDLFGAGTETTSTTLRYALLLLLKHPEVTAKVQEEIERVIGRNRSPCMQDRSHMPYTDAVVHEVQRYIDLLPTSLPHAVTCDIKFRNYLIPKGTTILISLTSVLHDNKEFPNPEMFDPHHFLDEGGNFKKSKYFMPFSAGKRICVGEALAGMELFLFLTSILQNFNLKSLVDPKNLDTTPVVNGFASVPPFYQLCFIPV
Chain of Cytochrome P450 2D6 (P10635 whole entry): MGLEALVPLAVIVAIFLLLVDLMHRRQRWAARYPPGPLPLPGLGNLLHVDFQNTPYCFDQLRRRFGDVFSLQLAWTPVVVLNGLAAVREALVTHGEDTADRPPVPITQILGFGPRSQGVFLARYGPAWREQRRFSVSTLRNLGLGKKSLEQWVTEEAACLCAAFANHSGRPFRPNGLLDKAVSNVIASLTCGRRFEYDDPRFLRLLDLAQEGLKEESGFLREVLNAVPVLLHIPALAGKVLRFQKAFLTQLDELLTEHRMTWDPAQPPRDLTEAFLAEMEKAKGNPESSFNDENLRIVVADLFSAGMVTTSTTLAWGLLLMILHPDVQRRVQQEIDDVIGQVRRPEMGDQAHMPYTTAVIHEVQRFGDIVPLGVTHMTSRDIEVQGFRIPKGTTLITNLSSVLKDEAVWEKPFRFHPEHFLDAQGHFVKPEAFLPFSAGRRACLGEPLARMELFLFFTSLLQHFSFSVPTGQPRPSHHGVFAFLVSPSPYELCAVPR

Q: Which Papp A→B at 2 h, 2 µM [1] does the source give for `O=C(NCc1ncc(C(F)(F)F)cc1Cl)c1ccc2c(c1)C1(CCS(=O)(=O)CC1)[C@H](C1CC1)N2S(=O)(=O)c1ccc(F)cc1` [BAY-784] here?
A: The Papp A→B at 2 h, 2 µM was 1.3 ×10⁻⁶ cm/s.

Q: And the IC50 [2]?
A: Its IC50 is greater than 10 µM.

Q: And the IC50 [3]?
A: Its IC50 is greater than 10 µM.

Q: What about the fraction unbound [4] of the same compound?
A: The fraction unbound was 0.014.

Q: What about the IC50 [5] of the same compound?
A: Its IC50 is greater than 10 µM.

Q: What about the CLH [6] of the same compound?
A: Its CLH is 11.8 mL/min/kg.

Q: What about the Papp B→A at 2 h, 2 µM [7] of the same compound?
A: The Papp B→A at 2 h, 2 µM was 12.9 ×10⁻⁶ cm/s.

Q: What about the IC50 [8] of the same compound?
A: Its IC50 is greater than 10 µM.

Q: What about the CLH [9] of the same compound?
A: Its CLH is 1.7 mL/min/kg.

Q: What about the IC50 [10] of the same compound?
A: The IC50 was greater than 10 µM.

Q: What about the CLH [11] of the same compound?
A: Its CLH is 5.33 mL/min/kg.

Q: And the Fh [12]?
A: The Fh was 72%.

Q: And the Fh [13]?
A: Its Fh is 85%.

Q: What about the Fh at 1 µM [14] of the same compound?
A: The Fh at 1 µM was 91%.

Q: What about the IC50 [15] of the same compound?
A: The IC50 was greater than 10 µM.

Q: And the IC50 [16]?
A: Its IC50 is 1 µM.

Q: And the CLint scaled at 1 µM [17]?
A: Its CLint scaled at 1 µM is 12.5 mL/min/kg.

Q: What about the Fh at 1 µM [18] of the same compound?
A: The Fh at 1 µM was 100%.

Q: What about the Fh at 1 µM [19] of the same compound?
A: Its Fh at 1 µM is 82%.

Q: And the Activity [20]?
A: Its Activity is “<=60%”.

Q: And the Fh [21]?
A: Its Fh is 93%.

Q: What about the CLH [22] of the same compound?
A: Its CLH is 12.2 mL/min/kg.

Q: And the solubility at 24 h [23]?
A: Its solubility at 24 h is 7.1 µg/mL (≈ 10.6 µM).

Q: And the Activity [24]?
A: Its Activity is 49%.

Q: And the chromatographic logD [25]?
A: Its chromatographic logD is 3.6.

Q: What about the Activity [26] of the same compound?
A: Its Activity is “Non-Toxic”.
